38 variants from the RNAGym collection of RNA variant scans (doi:10.1126/science.aae0568) can be followed below.

B1: tRNA (parent)
chain: GUUCCGUUGGCGUAAUGGUAACGCGUCUCCCUCCUAAGGAGAAGACUGCGGGUUCGAGUCCCGUACGGAACG

This sample holds only a part of the variants without activity.

In this data set the parent is B1. The data set can be described thus: yeast fitness relative to wild type (ratio to wild type); higher = fitter; tRNA-Arg(CCU), competitive growth, 37 C, YPD. Put shortly:
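A pool of Saccharomyces cerevisiae strains, each with a tRNA-Arg(CCU) gene variant at the native genomic locus, was competed in YPD at 37°C for 24 hours across six parallel replicates. The variants had been chemically synthesised at a 3% per-site mutation rate over 69 sites, and gene amplicons before and after competition were read by 100-nucleotide paired-end sequencing. Darwinian fitness relative to wild type rested on changes in genotype frequencies. Genotypes required ≥ 100 starting reads, and estimates < 0.5 were set to 0.5.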
For GUUCCGUUGGCGUAAUGGUAACGAGUCUCCCUCCUAAGGAGAAGACUGCGGGUUCGAGCCCCGUACGGAACG, the yeast fitness was determined as 0.553.
On to GUUCCGUUGGGGUAGUGGUAACGCGGCUCCCUCCUAAGGAGAAAACUGCGGGUUCGAGUCCCGUACGGAACG, for which the yeast fitness was no more than 0.5.
The value for GUUCCGUUGGCGUAAUGGUAACGCGUCAACCUCCUAGGGAGAAGACUGCGGGUUCGAGUCCCGUACGGAACG was no more than 0.5.
The figure for GUUCCGUUGGCGUAAUGGUAAGGCGUCUCCCUUCUAAGGAGAAGACUGCGGGUUCGAGUCCCGUACGGAACG is 0.713.
With GUUCCGUUGGAGUAAUGGUAACGCGUCUCCCUCCUAAGGAGAAGACCGCGCGUUCGAGUCCCGUACGGAACG, the yeast fitness was no more than 0.5.
As for GUUCCGUUGGCGUAAUGGUAACGCGUCUUCCUCCUAACGAGAAGACUGCGGGUUCGAGUCCCGCACGGAACG, the yeast fitness is no more than 0.5.
With GUUCCGUUGGCGUAAUGGUAACGCAUCUCCCUCCUAAGGAGAAGAAUGCGGCUUCGAGUCCCGUACGAAACG, the yeast fitness was no more than 0.5.
Consider GUUCCGUUGGCGUAAUGGUAACGCGUCUCGCUCCUAAGGAGUAGGCUGCGGGUUCGAGUCUCGUACAGAACG, for which the yeast fitness is no more than 0.5.
With GUUCGGUUGGCGUAAUGGUAUCACGUCUACCUCCUAUGGAGAAGACUGCGGGUUCGGGUCUCGUACGGAACG, the yeast fitness was found to be 0.541.
In the case of GAUCCGUUGGCGUAAUGGUAACGCGUCUCCCUCCUAAGGAGAAGACUGCGGGUUCGAGUCCCGUACGGAACG, the yeast fitness came to 0.988.
The value for GUUCCGUUGGUGUAAUGGUAACGCGUCUCCCUCCUAAGGAGAAGACUGCGGGUUCGAGUCGCGUACGGAACG was 0.638; that for GUUCCGUUGGCGUAAUGGUAACGCGUCUCCCUCCUUAGGAGAAGACUGCGGGGUCGAGUCCCGUACGGAACG was 0.544.
Regarding GUUCCGUUGGCGUAAGGGUAAGGCGUCUCCCUCCUAGGGAGAGGACUGCGGGUUCGAGUCCCGUACGAAACG, the yeast fitness is no more than 0.5.
GUUCCGUUGGCGUUAUGGUAACGCGUCUCCCUCCUAAGGAGAAGACUGCGGGUUAGAGUCCCGUCCGGAACG: the yeast fitness is no more than 0.5.
The value for GUUCCGUUGGCGUAAUGGUAACGCGUCUCCCUCCUACGGAGAAGUCUGCGGCUUCGAGUCCCGUACGGAACG was no more than 0.5; that for GGUCCGGUGGCGUAACGGUAACGCGUCUCCCUCUUAAGGAGAAGACUGCAGGUCCGAGUCCCGUUCGGAACG was no more than 0.5; that for GUUCCGUUGGCGUAAUGGUAACGCGUCUCCCUCCUAUGGAGAAGACUGCGGGUUCGAGGUCCGUACGGAACG was no more than 0.5.
With GGUCCGUUGGCGUAAUGGUAACGUGUCUCCCUCCUAAGGAGAAGACUGCGGGUUCGAGUCCCGUACGGUACG, the yeast fitness worked out at 0.681.
On to GUUCCGUUGGCGUAAUGGUAACGCGUCUCCCUCCUAAGGAGAAGACUGCGGGUCCGUGUCCCGUACGGAACG, for which the yeast fitness was 0.595.
Take GUCCCGUUGGUGUAAUGGUAACGCGUGUCCCUCCUAAGGAGAAGACUGCGGAUUCGAGUCCCGUACGGAACG: the yeast fitness was no more than 0.5.
The value for GUUCCGUUGGCGUAAUGGUAACGCGUCUCCCCCCUAAGGAGAAGACUGCGAGUUCGAGUCCCGUACGGAUCG was 0.868; that for GUUCCGUAGGCGUAAUGGUAACGCGUCUCCCUCCUAAGGAGAAGACUGCGGGUUCGAGUCCCGUACGGAACG was 0.741.
The value for GUUCCGUUGGCGUAAUGAUAACGCGUCUCCCUCCUAAGGAGAAGAGUGCGGGUUCGAGUCCCGUACGGAACG was 0.749; that for GUUCCGUUGGCGUUAUCGUAACGAGUCUCGCUCCUAAGGAGAAGACUGCGGGUUCGGGUCCCGUACGGAACG was no more than 0.5; that for GUUCCGUUGGCGUAAUGGUAACGCGUCUCCCUCCUAAGGAGAAGACUGCGCGUUCGAGUCCGGUACGAAUCG was no more than 0.5.
The value for GUACCGUUGGCGUACUCGUAACGCGUCUCCCUCCUAAGGAGAAGACUGCGGGUUCGAGUCCCGUACGGAACG was 0.507; that for GUUCCGUUGGCGUAAUGGUAACCCAUCUCCCUCCUAAGGAGAAGACUGCGGGUUCGAGUCCCGUACGGAACG was 0.818.
Take GUUCCGUUGGCGUAAUGGUAACGUGUCUCCCGCCUAAGGAGAAGACUGUGGGUUCGAGUACCGUACGGAACG: the yeast fitness stood at 0.646.
In the case of GUUUCGUUGGCGUAAUGGUAGCGCGUCUCCCUCCUAAGGAGAAGAAUGCGGGUUCGAGUCCCGUACGCAACG, the yeast fitness was 0.544.
As for GUUCCGUUGGCGUAAUGGUAACGCGUCUUCCUCCUAAGGAGAUGACUGCGGGUUCGAGUCCCGUACGGACCG, the yeast fitness stood at 1.01.
The value for GUUCCGUUGGCGUAAUGGUAACGCGUCUCCUUCCUAAGGAGCAGACUGCGGGUUCGAGUCCCGUACGGAACG was 1.17; that for GUUCCGUUGGCGUAAUGGUAAGGUGUCUCCCUCCUAAGGAGAAAACUGCGGGUUCGAGUCCCGUACGGAACG was 0.555; that for GUUCCGUUGGCCUAAUGGUAACGCGUCUCCCUCCUAAGGAGAAGUCUGCGGGUUCGAGUCGCGUACGGAACG was 0.528.
With GUUCCGUUGGCGUAAUGGUAACGCGCCUCCCUCCUAAGGAGAAGACUGCGGGUUCGUGUCCCGUACGGAACG, the yeast fitness amounted to 0.793.
As to GUUCCGUUGGCGUAAUGGUAACGCGUCUCCUUCCUAAGGAGAAGACUGCGGCUUCGAGUCCCGUUCGGAACG, the yeast fitness is no more than 0.5.
Turning to GUUCCGUUGGCGUUAAGGUAACGCGUCUCCCUCCUAAGGAGAAGACUGCGGGUUCGAGUCCCGUUCGGAACG, the yeast fitness came out at 0.626.
The value for GUUCCGUUGGCGUAAUGCUAACGCGUCUCCCUGCUAAGGAGAAGACUGAGGGUUUGAGUCCCGUACGGAACG was 0.517.
GUUCCGUUGGCGUAAUGGUAUCGCGUCUCCCUCCUAAGGAGAAGACUGCGGGUUCAAGUCCCGUACGGAACG: the yeast fitness came to 0.646.
